UBC9 SUMO inh: blocks human SUMOylation mediated by UBC9. P63279. HTRF SUMOylation assay, SAE1/SAE2 + UBC9, in vitro. inhibition, % at 35 µM. 0.36% of 290,000 active. AID 2006; in the data active = inhibition above about 50%, passing the limit was not always enough; inconclusive = no clear call, values can overlap the other calls
Target sequence (P63279 whole entry, looked up): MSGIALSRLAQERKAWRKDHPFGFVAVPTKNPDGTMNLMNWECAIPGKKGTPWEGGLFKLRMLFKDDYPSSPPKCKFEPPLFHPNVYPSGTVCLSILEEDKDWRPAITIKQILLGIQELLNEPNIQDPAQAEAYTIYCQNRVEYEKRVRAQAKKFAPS
UBC13 inh: inhibitors of human UBC13 polyubiquitin chain formation; P61088; TR-FRET; inhibition, % at 20 µM; 0.47% of 330,000 active; AID 485273; in the data active = inhibition above about 45%, passing the limit was not always enough; inconclusive = no clear call, values can overlap the other calls
Target sequence (P61088 whole entry, looked up): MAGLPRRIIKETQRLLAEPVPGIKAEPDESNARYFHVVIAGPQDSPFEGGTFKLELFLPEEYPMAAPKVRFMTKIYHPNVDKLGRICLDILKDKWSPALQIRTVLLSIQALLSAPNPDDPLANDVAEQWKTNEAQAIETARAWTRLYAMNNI
Rin1 Abl inh: blocks binding of human Rin1 to Abl | P00519+Q13671 | TR-FRET Rin1/Abl binding, biochemical | inhibition, % at 7.35 µM | 0.4% of 360,000 active | AID 588664; in the data active = inhibition above about 5%, passing the limit was not always enough
ALR inh: human ALR oxidase inhibition via reduced H2O2. P55789. purified ALR, DTT oxidation, H2O2 HRP-luminol luminescence. inhibition, % (concentration not given with the values). 3.8% of 290,000 active. AID 485317;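 active = mean replicate inhibition above about 79%, with every replicate also reaching it, limit read from the data; inconclusive = only one of the two criteria met; inactive = mean below limit and not every replicate reaching it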
Target sequence (P55789 whole entry, looked up): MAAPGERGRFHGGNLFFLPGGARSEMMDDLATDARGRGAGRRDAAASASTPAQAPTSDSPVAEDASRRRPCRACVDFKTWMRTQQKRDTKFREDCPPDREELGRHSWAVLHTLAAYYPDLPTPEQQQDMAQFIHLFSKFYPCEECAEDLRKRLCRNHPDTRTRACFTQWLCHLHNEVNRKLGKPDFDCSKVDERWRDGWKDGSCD
RBBP9 inh: human RBBP9 hydrolase inhibition | O75884 | recombinant RBBP9, FP-Rh probe fluorescence polarization | inhibition, % at 7.94 µM | 0.2% of 220,000 active | AID 1515;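 active = inhibition above the campaign mean of all tested compounds plus 3 SD, cut at about 14% in these data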;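 also: plate controls were DMSO wells with RBBP9 for no effect and wells lacking RBBP9 protein for full effect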
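Assay system: recombinant human RBBP9; Reagent: Serine-hydrolase probe FP-Rh, 375 nM pre-mixing; Doses: 7.94 µM single dose, 0.794% DMSO; Incubation: 30 min then 45 min, 25 °C; Detection: fluorescence polarization (mP), excitation 525 nm, emission 598 nm; Evaluation: percent inhibition from mP, scaled between DMSO and no-protein wells.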
PREPL inh: human PREPL enzyme inhibition; inhibition, % at 5.96 µM; AID 2751; 0.68% of 320,000 active; Q4J6C6; recombinant PREPL, fluorescence polarization activity-based probe; in the data active = inhibition above about 43%;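 also: 0% = enzyme with DMSO and 100% = wells lacking enzyme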
Rin1 Abl conf: Rin1-Abl interaction inhibition confirmation; inhibition, % at 7.35 µM; 49% of 1,300 active; AID 602124; TR-FRET Rin1-Abl binding, purified proteins; shares compounds with Rin1 Abl inh
GFP quench-1: GFP fluorescence interference artifact; AID 602125; shares compounds with Rin1 Abl inh; 8.5% of 1,300 active; inhibition, % at 6.75 µM; inhibitors/quenchers counterscreen;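 also: ABL1-eGFP fusion protein alone without its partner RIN1-SBP; 0% = protein with vehicle and 100% = wells lacking protein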
GFP quench DR: counter-screen for Rin1-Abl inhibitors: GFP quenchers, dose response; GFP fluorescence interference/quenching counterscreen; shares compounds with Rin1 Abl inh; IC50, µM; 230 tested, under 10 active; call rule not given here;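 also: ABL1-eGFP fusion protein alone without its RIN1 binding partner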
GFP quench-2: GFP quenching artifact for Rin1-Abl inhibitor hits; shares compounds with Rin1 Abl inh; AID 602397; 25 tested, under 10 active; IC50, µM; GFP fluorescence quenching counterscreen, biochemical; call rule not given here
The depositor's hits bear a star; ? = inconclusive; · = no result given. Most compounds without a hit are left out; they make up all but 4.3% or so of the library. Rule as the data show it, unless noted: active = inhibition above about 6.5%; inactive = the rest.

SMILES	UBC9 SUMO inh	UBC13 inh	Rin1 Abl inh	ALR inh	RBBP9 inh	PREPL inh	Rin1 Abl conf	GFP quench-1	others
O=C(Nc1ccccc1Cl)c1ccc2ccccc2c1	2	-6	7.6*	0	·	-14	-3	0
COc1ccc(C(C(=O)NC2CCCCC2)N(C(=O)c2snc(C(N)=O)c2N)c2ccc(OC)cc2OC)cc1 (centres undefined)	-18	13	18*	·	·	4	15*	0
CC(=O)Nc1cccc(-c2ccnc3c2CC(C(=O)Nc2cccc(N(C)C)c2)O3)c1 (centres undefined)	·	·	-1	·	·	·	·	·
COC(=O)c1ccc(CSc2nc3ccccc3c(=O)n2CC(C)C)o1	-20	9	1	-4	-8	-2	·	·
CC(=O)NC(C(=O)N1CCC(c2nc3ccccc3s2)CC1)C(C)C (centres undefined)	7	4	-1	4	·	15	·	·
O=C(NCc1cccs1)C1CCCN1C(=O)Nc1ccc(F)cc1 (centres undefined)	7	8	0	·	-1	-9	·	·
O=C(CN1CCN(c2ccccc2)CC1)Nc1ccc2c(c1)OCCO2	10	-4	0	55	-8	26	·	·
CC(C)(C)OC(=O)NC1CCN(S(=O)(=O)c2ccc3c(c2)OCCO3)CC1	3	-5	2	·	·	10	·	·
O=C(Nc1ccc2c(c1)OCO2)c1ccc[n+]([O-])c1	18	0	5.0*	-5	-7	-1	2	-2
COc1ccc(Br)cc1C(=O)Nc1ccccc1N1CCCC1	·	2	6.6*	26	·	8	-2	1
COc1cccc(/C=C/C(=O)OCC(=O)NC2CC2)c1OC	·	12	0	6	·	7	·	·
COc1ccc(OC)c(CCNC(=O)CCc2nnc3ccc(N4CCOCC4)nn23)c1	-5	-3	3	-1	·	-1	·	·
O=C(Cn1[nH]c(=O)c2ccccc2c1=O)Nc1ccc(-c2nnc3n2CCCCC3)cc1	5	-6	12*	·	-3	1	10*	0
Cc1ccc(-c2nc(CS(=O)(=O)CC(=O)NCCCN3CCOCC3)c(C)o2)cc1	3	-1	0	-10	·	6	·	·
CCOc1ccccc1N(C(=O)c1snc(C(N)=O)c1N)C(C(=O)NCc1ccccc1)c1ccc(O)cc1 (centres undefined)	4	9	15*	·	·	·	26*	1	GFP quench DR=>68
CCOC(=O)c1nnc(-c2ccc(C)cc2)nc1Sc1cccc(Cl)c1	-12	-4	-1	·	-7	-10	·	·
CCCCN(C(=O)c1cc2c(s1)CCC2)c1c(N)n(CCC)c(=O)[nH]c1=O	·	-7	3	·	·	·	·	·
CC(=O)NN1C(=O)/C(=C/c2ccc(Br)o2)SC1=S	26	-11	6.5*	-3	-9	-21	-2	0
O=C(Cc1ccccc1)Nc1nnc(-c2cccs2)s1	6	14	9.4*	-6	3	4	5	0
COc1ccc(CC(=O)NNC(=S)NC(=O)c2cccnc2)cc1	26	-7	6.8*	5	-3	0	0	2
CCOC(=O)N1CCN(CCC(=O)Nc2ccc(Br)c(C)c2)CC1	6	-4	8.9*	-1	0	14	11*	2
Cc1nc(C)n(C)c(=O)c1-c1ccccc1	1	1	40*	-7	·	-5	-1	0
Cc1ccc(Cl)cc1N1CCN(C(CC(C)C)c2nnnn2CC2CCCO2)CC1 (centres undefined)	-36	0	7.4*	-5	1	18	-2	1
COc1ccc(-c2nc(CCl)cs2)cc1	3	6	0	·	5	1	·	·
Cc1c(F)cccc1NC(=O)CCCCCC1NC(=O)NC1C (centres undefined)	-15	-7	86*	·	-8	11	98*	-1	GFP quench DR=>68
SMILES	UBC9 SUMO inh	UBC13 inh	Rin1 Abl inh	ALR inh	RBBP9 inh	PREPL inh	Rin1 Abl conf	GFP quench-1	others
Cc1ccc(Oc2nnc(-c3cccs3)c3ccccc23)cc1C	0	-6	6.0*	49	-6	0	2	0
COc1ccc(C2=NOC3(CC(=O)N(c4ccc(F)cc4)C3=O)C2)cc1 (centres undefined)	5	1	3	-2	-12	-7	·	·
CCCCSCc1[nH]c(=O)[nH]c1C(=O)CCCCC(=O)OCC	-19	3	48*	·	-2	-2	46*	-1	GFP quench DR=>68
c1cc2c(cc1Nc1nc(-c3ccc4c(c3)OCO4)cs1)OCCO2	6	-24	2	-7	-2	-6	·	·
Oc1c(CN2CCOCC2)cc(CN2CCOCC2)c(O)c1O	·	·	23*	·	·	·	7.0*	6
COc1ccccc1C(O)(C(=O)NNc1ccccc1C)c1ccccc1OC	28	-2	-2	6	-5	14	·	·
CN(C(=O)c1ccc(NC(=O)Cc2ccc(NC(=O)C3CCN(C(=O)c4ccccc4)CC3)cc2)cc1)C1CC1	·	-4	77*	3	·	-1	79*	-1	GFP quench DR=>67;GFP quench-2=>68
COc1ccccc1/C=C/CN1CCC(Oc2ccc(C(=O)N3CCCCC3)cc2)CC1	3	5	10*	-16	·	15	8.4*	-1
Cc1ccc2[nH]c3ccccc3c(=O)c2c1	29	-1	-7	1	·	4	·	·
CCOc1ccc(CCNC(=O)CN2C(=O)CCSc3ccccc32)cc1	-1	-1	11*	6	·	10	1	0
COc1ccc(CCNC(=O)CSc2nc(C)nc3c2c(=O)n(C)c(=O)n3C)cc1OC	10	-2	21*	-11	·	4	21*	1	GFP quench DR=>68
CN1C(=O)/C(=C/c2cn(CC(=O)N3CCCCC3)c3ccccc23)NC1=S	10	-62	1	0	·	·	·	·
O=C(C1=COCCO1)N(Cc1nnc(-c2ccccc2Cl)o1)C1CC1	·	9	8.2*	·	·	8	-1	1
O=C1Cc2cccc(=O)c(O)c2C(=O)O1	·	·	8.2*	·	·	·	9.6*	5
CC1=NOC(=O)/C1=C\c1ccc(-c2ccc(Br)cc2)o1	31	·	-1	·	6	·	·	·
CN(C(=O)c1ccc(NC(=O)Cc2ccc(NC(=O)C3CCN(C(=O)C4CC4)CC3)cc2)cc1)C1CC1	·	7	37*	1	·	1	34*	1	GFP quench DR=>68

Bioassay records: PubChem, several laboratories
